Reference: ChEMBL document CHEMBL2375320, “Synthesis and antimicrobial activity of polyhalo isophthalonitrile derivatives” (2013)
≈ marks a conversion by molar mass, not a printed value. Calls of active or inactive are those of the source. The rule behind the calls is not given here.

Columns and labels:
Format in all cases: functional
Candida albicans [1] = test: Antifungal activity against Candida albicans ATCC 10231 assessed as growth inhibition after 24 hrs by microbroth dilution method
How it was run: (§1)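 Tube dilution: each compound or positive control (norfloxacin, fluconazole) prepared in DMSO at 11 concentrations from 0.98 to 1000 µg/mL. Inoculum and sterile water added to tubes each holding 1 mL of compound solution. Tubes incubated 24 h and inspected for turbidity. MIC is the lowest concentration with no visible growth. Run in triplicate.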

Bacillus cereus [2] = test: Antibacterial activity against Bacillus cereus ATCC 14579 assessed as growth inhibition after 24 hrs by microbroth dilution method; settings: ATCC 14579, 24 h; how it was run: as §1
Staphylococcus aureus [3] = test: Antibacterial activity against Staphylococcus aureus ATCC 6538 assessed as growth inhibition after 24 hrs by microbroth dilution method; settings: ATCC 6538, 24 h; how it was run: as §1
Candida albicans [4] = test: Antifungal activity against Candida albicans ATCC 10231 assessed as growth inhibition at 1000 ug/mL after 72 hrs by disk diffusion method; settings: for zone of inhibition at 1000 µg/mL: ATCC 10231, 72 h, read-out: IZ
How it was run: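 Candida grown and kept on Sabouraud glucose agar plates. Compounds screened at a fixed 1000 µg/mL, with fluconazole as positive control. Plates incubated at 26 °C for 72 h, then zones of inhibition measured in mm.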

Pseudomonas aeruginosa = test: Antibacterial activity against Pseudomonas aeruginosa ATCC 15442 assessed as growth inhibition at 1000 ug/mL after 24 hrs by disk diffusion method; settings: for zone of inhibition at 1000 µg/mL: ATCC 15442, 24 h, read-out: IZ
Escherichia coli = test: Antibacterial activity against Escherichia coli ATCC 8099 assessed as growth inhibition at 1000 ug/mL after 24 hrs by disk diffusion method
Staphylococcus aureus [5] = test: Antibacterial activity against Staphylococcus aureus ATCC 6538 assessed as growth inhibition at 1000 ug/mL after 24 hrs by disk diffusion method; settings: for zone of inhibition at 1000 µg/mL: ATCC 6538, 24 h, read-out: IZ
Bacillus cereus [6] = test: Antibacterial activity against Bacillus cereus ATCC 14579 assessed as growth inhibition at 1000 ug/mL after 24 hrs by disk diffusion method; settings: for zone of inhibition at 1000 µg/mL: ATCC 14579, 24 h, read-out: IZ

SMILES | MIC (Candida albicans [1]; ATCC 10231, 24 h) [µg/mL] | MIC (Bacillus cereus [2]) [µg/mL] | MIC (Staphylococcus aureus [3]) [µg/mL] | zone of inhibition at 1000 µg/mL (Candida albicans [4]) [mm] | zone of inhibition at 1000 µg/mL (Pseudomonas aeruginosa) [mm] | inhibition zone (IZ) (Escherichia coli) | zone of inhibition at 1000 µg/mL (Staphylococcus aureus [5]) [mm] | zone of inhibition at 1000 µg/mL (Bacillus cereus [6]) [mm] | inhibition zone (IZ) (Pseudomonas aeruginosa) | inhibition zone (IZ) (Bacillus cereus [6]) | zone of inhibition at 1000 µg/mL (Escherichia coli; ATCC 8099, 24 h, read-out: IZ) [mm] | inhibition zone (IZ) (Candida albicans [4]) | inhibition zone (IZ) (Staphylococcus aureus [5]) | MIC (Candida albicans [1])
N#Cc1c(F)c(F)c(Nc2ccc(Cl)cc2)c(C#N)c1F | 2.3 (≈ 7.48 µM) | 31.3 (≈ 102 µM) | 1.5 (≈ 4.88 µM) | 13.3 | 7.8 | inactive | 19.8 | 16.7 | – | – | – | – | – | –
CCCSc1c(Cl)c(N)c(C#N)c(SCCC)c1C#N | > 1000 | > 1000 | 250 (≈ 767 µM) | – | – | inactive | 7.5 | – | inactive | inactive | – | – | – | –
N#Cc1c(Cl)c(Cl)c(Sc2ccccc2)c(C#N)c1Cl | > 500 | > 1000 | 250 (≈ 736 µM) | 6.8 | – | inactive | 7.3 | 7 | inactive | – | – | – | – | –
N#Cc1c(Cl)c(Cl)c(Cl)c(C#N)c1Cl [CHLOROTHALONIL] | 0.5 (≈ 1.88 µM) | 0.7 (≈ 2.63 µM) | 0.5 (≈ 1.88 µM) | 9.9 | – | inactive | 20.1 | 20.2 | inactive | – | – | – | – | –
N#Cc1c(F)c(F)c(Nc2ccccc2)c(C#N)c1F | 3.9 (≈ 14.3 µM) | 6.8 (≈ 24.9 µM) | 3.3 (≈ 12.1 µM) | 17.3 | 8 | inactive | 23 | 17.8 | – | – | – | – | – | –
CCn1cc(C(=O)O)c(=O)c2cc(F)c(N3CCNCC3)cc21 [NORFLOXACIN] | – | 0.5 (≈ 1.57 µM) | 0.5 (≈ 1.57 µM) | – | 18 | – | 19.9 | 15.2 | – | – | 31 | – | – | –
COc1ccc(Nc2c(Cl)c(Cl)c(C#N)c(Cl)c2C#N)cc1 | – | – | – | – | – | inactive | – | – | inactive | inactive | – | inactive | inactive | –
CCCSc1c(F)c(N)c(C#N)c(SCCC)c1C#N | – | – | – | – | – | inactive | 7.9 | 7.4 | inactive | – | – | – | – | –
CCCSc1c(Cl)c(N)c(C#N)c(F)c1C#N | > 500 | > 1000 | 1.6 (≈ 5.93 µM) | – | – | inactive | 8.5 | 7.6 | inactive | – | – | – | – | –
N#Cc1c(F)c(Cl)c(F)c(C#N)c1F | – | – | – | – | – | inactive | – | – | inactive | inactive | – | inactive | inactive | –
N#Cc1c(F)c(C#N)c(Sc2ccccc2)c(Cl)c1Sc1ccccc1 | – | – | – | – | – | inactive | – | – | inactive | inactive | – | inactive | inactive | –
CCCSc1c(Cl)c(SCCC)c(C#N)c(F)c1C#N | > 500 | > 1000 | 11.7 (≈ 35.6 µM) | – | – | inactive | 8.8 | 7.5 | inactive | – | – | inactive | – | –
N#Cc1c(N)c(Sc2ccccc2)c(Sc2ccccc2)c(C#N)c1Sc1ccccc1 | – | – | – | – | – | inactive | – | – | inactive | inactive | – | – | inactive | –
OC(Cn1cncn1)(Cn1cncn1)c1ccc(F)cc1F [FLUCONAZOLE] | 1 (≈ 3.27 µM) | – | – | 22.5 | – | – | – | – | – | – | – | – | – | –
CN(C)CCCNc1c(Cl)c(N)c(C#N)c(F)c1C#N | – | – | – | – | – | inactive | 14.2 | 15 | inactive | – | – | – | – | –
N#Cc1c(N)c(F)c(F)c(C#N)c1F | 62.5 (≈ 317 µM) | 104 (≈ 529 µM) | 125 (≈ 634 µM) | 7.5 | 7.8 | inactive | 11.8 | 8 | – | – | – | – | – | –

SMILES | MIC (Candida albicans [1]; ATCC 10231, 24 h) [µg/mL] | MIC (Bacillus cereus [2]) [µg/mL] | MIC (Staphylococcus aureus [3]) [µg/mL] | zone of inhibition at 1000 µg/mL (Candida albicans [4]) [mm] | zone of inhibition at 1000 µg/mL (Pseudomonas aeruginosa) [mm] | inhibition zone (IZ) (Escherichia coli) | zone of inhibition at 1000 µg/mL (Staphylococcus aureus [5]) [mm] | zone of inhibition at 1000 µg/mL (Bacillus cereus [6]) [mm] | inhibition zone (IZ) (Pseudomonas aeruginosa) | inhibition zone (IZ) (Bacillus cereus [6]) | zone of inhibition at 1000 µg/mL (Escherichia coli; ATCC 8099, 24 h, read-out: IZ) [mm] | inhibition zone (IZ) (Candida albicans [4]) | inhibition zone (IZ) (Staphylococcus aureus [5]) | MIC (Candida albicans [1])
N#Cc1c(F)c(F)c(NCc2ccccc2)c(C#N)c1F | 10.4 (≈ 36.2 µM) | 3.9 (≈ 13.6 µM) | 1.3 (≈ 4.53 µM) | 11.6 | – | inactive | 19.3 | 18.1 | inactive | – | – | – | – | –
N#Cc1c(N)c(Cl)c(N2CCCCC2)c(C#N)c1N1CCCCC1 | – | – | – | – | – | inactive | – | – | inactive | inactive | – | – | inactive | –
N#Cc1c(F)c(Cl)c(Nc2ccc(Cl)cc2)c(C#N)c1F | – | 417 (≈ 1290 µM) | 26 (≈ 80.2 µM) | – | 7.6 | inactive | 10.7 | 12.2 | – | – | – | inactive | – | inactive
N#Cc1c(F)c(F)c(F)c(C#N)c1F | – | – | – | – | – | inactive | – | – | inactive | inactive | – | inactive | inactive | –
N#Cc1c(F)c(Cl)c(Nc2ccccc2)c(C#N)c1F | 0.5 (≈ 1.73 µM) | 125 (≈ 432 µM) | 3.9 (≈ 13.5 µM) | 13.6 | 7.5 | inactive | 13 | 14.6 | – | – | – | – | – | –
CN(C)CCCNc1c(F)c(N)c(C#N)c(F)c1C#N | – | – | – | – | – | inactive | 7 | 7.1 | inactive | – | – | – | – | –
N#Cc1c(F)c(Cl)c(NCc2ccccc2)c(C#N)c1F | 0.5 (≈ 1.65 µM) | 0.4 (≈ 1.32 µM) | 0.5 (≈ 1.65 µM) | 13.9 | – | inactive | 23.1 | 22.6 | inactive | – | – | – | – | –
N#Cc1c(N)c(Cl)c(F)c(C#N)c1F | 15.6 (≈ 73 µM) | > 1000 | 46.9 (≈ 220 µM) | 7.3 | – | inactive | 8.6 | 7.4 | inactive | – | – | – | – | –
COc1ccc(Nc2c(Cl)c(F)c(C#N)c(F)c2C#N)cc1 | – | – | – | – | – | inactive | – | 6.8 | inactive | – | – | inactive | inactive | –
N#Cc1c(Sc2ccccc2)c(F)c(Sc2ccccc2)c(C#N)c1Sc1ccccc1 | – | – | – | – | – | inactive | – | 9.8 | inactive | – | – | inactive | inactive | –
COc1ccc(Nc2c(F)c(F)c(C#N)c(F)c2C#N)cc1 | – | > 1000 | 375 (≈ 1240 µM) | – | – | inactive | 8.7 | 8.6 | inactive | – | – | inactive | – | inactive
N#Cc1c(Cl)c(Cl)c(Nc2ccccc2)c(C#N)c1Cl | – | – | – | 15.3 | – | inactive | – | – | inactive | inactive | – | – | inactive | –
N#Cc1c(Cl)c(Cl)c(NCc2ccccc2)c(C#N)c1Cl | – | – | – | – | – | inactive | – | – | inactive | inactive | – | inactive | inactive | –
CCCSc1c(Cl)c(N)c(C#N)c(Cl)c1C#N | > 1000 | > 1000 | 500 (≈ 1750 µM) | – | – | inactive | 7 | 7 | inactive | – | – | – | – | –
N#Cc1c(N)c(Cl)c(Cl)c(C#N)c1Cl | – | – | – | – | – | inactive | – | – | inactive | inactive | – | inactive | inactive | –
